Laboratory results: ChEMBL document CHEMBL4351014, “Bis(het)aryl-1,2,3-triazole quinuclidines as α7 nicotinic acetylcholine receptor ligands: Synthesis, structure affinity relationships, agonism activity, [18F]-radiolabeling and PET study in rats” (Eur J Med Chem, 2019)

Experiments:
[1] = Drug uptake in rat brain hippocampus at 7.3 +/- 0.44 MBq, iv pretreated with alpha7 nAChR antagonist methyllycaconitine for 15 mins followed by compound addition and measured after 1 hr by gamma counting analysis; type: organism-based; settings: in vivo
Outline: (§1)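 Male Wistar rats (250-300 g, n=6 per group) under isoflurane received 0.3 mL tracer i.v. via the penis vein; MLA groups got methyllycaconitine 1 mg/kg i.v. 15 min before. Decapitated at 1 h. Frontal cortex, hippocampus, hypothalamus, striatum and cerebellum weighed and gamma counted (48% efficiency). %ID/g calculated against standard dilutions of the injectate, mean ± SEM.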

[2] = Drug uptake in rat brain cerebellum at 7.3 +/- 0.44 MBq, iv and measured after 1 hr by gamma counting analysis; type: ADME, organism-based; settings: in vivo; outline: as §1
[3] = Drug uptake in rat brain hippocampus at 7.3 +/- 0.44 MBq, iv and measured after 1 hr by gamma counting analysis; type: ADME, organism-based; settings: in vivo; outline: as §1
[4] = Drug uptake in rat brain frontal cortex at 7.3 +/- 0.44 MBq, iv pretreated with alpha7 nAChR antagonist methyllycaconitine for 15 mins followed by compound addition and measured after 1 hr by gamma counting analysis; type: organism-based; settings: in vivo; outline: as §1
[5] = Drug uptake in rat brain at 37MBq, iv administrated and measured during 71 mins of acquisition by PET-CT analysis; type: ADME, organism-based; settings: in vivo
Outline: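 Rats given a 37 MBq i.v. bolus and scanned on a microPET-CT for 71 min. Images reconstructed by 2-D OSEM; summed frames from 49-71 min shown.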

[6] = Drug uptake in rat brain frontal cortex at 7.3 +/- 0.44 MBq, iv and measured after 1 hr by gamma counting analysis; type: ADME, organism-based; settings: in vivo; outline: as §1
[7] = Drug uptake in rat brain hypothalamus at 7.3 +/- 0.44 MBq, iv and measured after 1 hr by gamma counting analysis; type: ADME, organism-based; settings: in vivo; outline: as §1
[8] = Ratio of drug uptake in rat brain frontal cortex to cerebellum at 7.3 +/- 0.44 MBq, iv and measured after 1 hr by gamma counting analysis; type: ADME, organism-based; settings: in vivo
[9] = Ratio of drug uptake in rat brain striatum to cerebellum at 7.3 +/- 0.44 MBq, iv and measured after 1 hr by gamma counting analysis; type: ADME, organism-based; settings: in vivo
[10] = Drug uptake in rat brain striatum at 7.3 +/- 0.44 MBq, iv pretreated with alpha7 nAChR antagonist methyllycaconitine for 15 mins followed by compound addition and measured after 1 hr by gamma counting analysis; type: organism-based; settings: in vivo; outline: as §1
[11] = Drug uptake in rat brain striatum at 7.3 +/- 0.44 MBq, iv and measured after 1 hr by gamma counting analysis; type: ADME, organism-based; settings: in vivo; outline: as §1
[12] = Ratio of drug uptake in rat brain hippocampus to cerebellum at 7.3 +/- 0.44 MBq, iv and measured after 1 hr by gamma counting analysis; type: ADME, organism-based; settings: in vivo
[13] = Stability of the compound in rat plasma measured up to 4 hrs by HPLC analysis; type: ADME, organism-based; settings: read-out: Stability
Outline: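 100 μL radiotracer mixed with 1 mL rat plasma at 37 °C. Acetonitrile added, organic layer filtered and analysed by radio-HPLC on a C18 column at 30 min, 1, 2 and 4 h. Repeated twice with different radiotracer preparations.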

[14] = Drug uptake in rat brain cerebellum at 7.3 +/- 0.44 MBq, iv pretreated with alpha7 nAChR antagonist methyllycaconitine for 15 mins followed by compound addition and measured after 1 hr by gamma counting analysis; type: organism-based; settings: in vivo; outline: as §1
[15] = Drug uptake in rat brain hypothalamus at 7.3 +/- 0.44 MBq, iv pretreated with alpha7 nAChR antagonist methyllycaconitine for 15 mins followed by compound addition and measured after 1 hr by gamma counting analysis; type: organism-based; settings: in vivo; outline: as §1
[16] = Drug uptake in rat brain cerebellum at 6.5 +/- 0.46 MBq, iv and measured after 1 hr by gamma counting analysis; type: ADME, organism-based; settings: in vivo; outline: as §1
[17] = Ratio of drug uptake in rat brain frontal cortex to cerebellum at 6.5 +/- 0.46 MBq, iv and measured after 1 hr by gamma counting analysis; type: ADME, organism-based; settings: in vivo
[18] = Drug uptake in rat brain frontal cortex at 6.5 +/- 0.46 MBq, iv and measured after 1 hr by gamma counting analysis; type: ADME, organism-based; settings: in vivo; outline: as §1
[19] = Drug uptake in rat brain cerebellum at 6.5 +/- 0.46 MBq, iv pretreated with alpha7 nAChR antagonist methyllycaconitine for 15 mins followed by compound addition and measured after 1 hr by gamma counting analysis; type: organism-based; settings: in vivo; outline: as §1
[20] = Drug uptake in rat brain hypothalamus at 6.5 +/- 0.46 MBq, iv pretreated with alpha7 nAChR antagonist methyllycaconitine for 15 mins followed by compound addition and measured after 1 hr by gamma counting analysis; type: organism-based; settings: in vivo; outline: as §1
[21] = Drug uptake in rat brain striatum […], iv and measured after 1 hr by gamma counting analysis; type: ADME, organism-based; settings: in vivo; outline: as §1
[22] = Drug uptake in rat brain striatum at 6.5 +/- 0.46 MBq, iv pretreated with alpha7 nAChR antagonist methyllycaconitine for 15 mins followed by compound addition and measured after 1 hr by gamma counting analysis; type: organism-based; settings: in vivo; outline: as §1
[23] = Stability of the compound in 0.9% sodium chloride/ethanol solution by HPLC analysis; type: physicochemical
[24] = Stability of the compound in 100% ethanol measured up to 4 hrs by HPLC analysis; type: physicochemical
[25] = Drug uptake in rat brain hippocampus at 6.5 +/- 0.46 MBq, iv and measured after 1 hr by gamma counting analysis; type: ADME, organism-based; settings: in vivo; outline: as §1
[26] = Drug uptake in rat brain frontal cortex at 6.5 +/- 0.46 MBq, iv pretreated with alpha7 nAChR antagonist methyllycaconitine for 15 mins followed by compound addition and measured after 1 hr by gamma counting analysis; type: organism-based; settings: in vivo; outline: as §1
[27] = Drug uptake in rat brain hypothalamus at 6.5 +/- 0.46 MBq, iv and measured after 1 hr by gamma counting analysis; type: ADME, organism-based; settings: in vivo; outline: as §1
[28] = Drug uptake in rat brain hippocampus at 6.5 +/- 0.46 MBq, iv pretreated with alpha7 nAChR antagonist methyllycaconitine for 15 mins followed by compound addition and measured after 1 hr by gamma counting analysis; type: organism-based; settings: in vivo; outline: as §1

[18F]c1ccc(-c2ccc(-c3cn([C@H]4CN5CCC4CC5)nn3)s2)cn1
Drug uptake [1]: Active
Drug uptake [2]: 0.58 % ID/g
Drug uptake [3]: 0.78 % ID/g
Drug uptake [4]: Active
Drug uptake [5]: Active
Drug uptake [6]: 0.85 % ID/g
Drug uptake [7]: 0.59 % ID/g
Ratio [8]: 1.47
Ratio [9]: 1.31
Drug uptake [10]: Active
Drug uptake [11]: 0.76 % ID/g
Ratio [12]: 1.34
remaining at 4 h [13]: > 95%
Drug uptake [14]: Active
Drug uptake [15]: Active

[18F]Cc1ccc(-c2ccc(-c3cn([C@H]4CN5CCC4CC5)nn3)s2)cc1
Drug uptake [16]: 0.44 % ID/g
Drug uptake [5]: Active
Ratio [17]: 1.29
Drug uptake [18]: 0.56 % ID/g
Drug uptake [19]: Active
Drug uptake [20]: Active
Drug uptake [21]: 0.44 % ID/g
remaining at 4 h [13]: > 95%
Drug uptake [22]: Active
Stability [23]: Unstable
Stability [24]: Stable
Drug uptake [25]: 0.43 % ID/g
Drug uptake [26]: Active
Drug uptake [27]: 0.42 % ID/g
Drug uptake [28]: Active
